# FN deposit inh: inhibitors of fibronectin matrix deposition, primary screen, AH1F cells, Alexa488-fibronectin fluorescence, plate reader. hit rate 0.086% among 350,000. inhibition, % at 12.6 µM. AID 743247, 2014. AH1F fibroblasts, overnight;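 active = mean inhibition across replicates of 30% or more, regardless of how many single replicates reach that level; inconclusive = mean under 30% yet at least half of replicates reach 30%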;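 note: positive control wells lacked labelled fibronectin entirely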
#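 Test system: AH1F fibroblast monolayer depositing Alexa488-labelled fibronectin into matrix. Input: 10000 cells per well. Technique: fluorescence, ex 485 nm, em 525 nm. Buffer or medium: DMEM plus 2% serum, read in PBS. Timing: 1 h cell adhesion before compound, then overnight fibronectin incubation. Compound: single dose, pinned. Read-out basis: inhibition from reduced deposited-fibronectin fluorescence.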
# PDI turbidity: inhibitors of human PDI, primary screen, biochemical, turbidity, single point, plate reader | PDI insulin aggregation turbidity, A650, 90 min | inhibition, % at 10 µM | hit rate 0.052% among 350,000 | AID 588391, 2011;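 active = mean inhibition across replicates of 30% or more, whatever share of single replicates reach that level; inconclusive = mean inhibition below 30% while every single replicate reaches 30%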
# GSIS activator: GLuc luminescence reporter in INS-1E cells, primary screen for activators of glucose-dependent secretion of insulin. INS-1E GLuc reporter insulin secretion, 2-3 h. activation, % at 16.6 µM. hit rate 0.61% among 370,000. AID 743287, 2014;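 active = lowest replicate activation of at least 40%, so every replicate reaches that level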;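 note: 0% = median of neutral control wells and 100% = median of IBMX positive control wells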
# ERp5 inh: inhibitors of ERp5-driven insulin aggregation, primary screen, biochemical, turbidity, absorbance 650 nm, single point; inhibition, % at 9.99 µM; 90 min; AID 651711, 2012; hit rate 0.05% among 350,000;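 active = mean replicate inhibition above about 25%, with every replicate also reaching it, limit read from the data, passing the limit was not always enough; inconclusive = only one of those two criteria met; inactive = neither criterion met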
# Target sequence (Q15084 whole entry, looked up): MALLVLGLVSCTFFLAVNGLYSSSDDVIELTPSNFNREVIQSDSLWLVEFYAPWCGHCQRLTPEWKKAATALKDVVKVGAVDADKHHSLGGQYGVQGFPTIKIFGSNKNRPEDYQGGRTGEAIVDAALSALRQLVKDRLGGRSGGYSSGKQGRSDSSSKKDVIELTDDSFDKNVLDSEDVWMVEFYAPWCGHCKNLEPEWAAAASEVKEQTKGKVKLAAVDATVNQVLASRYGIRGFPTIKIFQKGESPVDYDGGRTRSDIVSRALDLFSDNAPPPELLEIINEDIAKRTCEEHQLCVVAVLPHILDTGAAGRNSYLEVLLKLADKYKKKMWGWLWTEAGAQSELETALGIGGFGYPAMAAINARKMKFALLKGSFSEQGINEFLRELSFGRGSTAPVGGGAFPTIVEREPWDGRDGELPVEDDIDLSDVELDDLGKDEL
# HIV Env fusion: inhibitors of HIV-1 Env-driven cell-cell fusion, primary screen, HeLa-JRFL effector, CEM21 target cells, luciferase | inhibition, % at 12.3 µM | hit rate 1.1% among 360,000;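 active = mean replicate inhibition score of at least 50 and every replicate individually at or above 50; inconclusive = only one of the two criteria met; inactive = mean below 50 and not all replicates reaching 50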;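 note: 0% = plate neutral controls and 100% = maraviroc near 300 nM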
# An asterisk follows results filed as active; ? = inconclusive; · = not tested or not shown; [ ] = remark or other dose. The list is not random: actives were taken first. Their share in the collection is about 1.4%.
SMILES,FN deposit inh,PDI turbidity,GSIS activator,ERp5 inh,HIV Env fusion
CC(C)Cn1c(O)c(/C=C2\C=NN=C2c2ccccc2)sc1=S,4,1,83*,·,-1
COc1ccc(C(=O)Nc2ccc(OCC(F)(F)C(F)F)c(C(F)(F)F)c2)cc1OC,·,7,-13,·,·
N#CC(C#N)=C(Nc1ccc(F)cc1)SCc1cccc(F)c1,5,2,-31,·,61*
COCCn1c(C)cc(C(=O)CSc2nnnn2C2CCCC2)c1C,-3,-6,-5,-4,60*
COc1ccc(S(=O)(=O)Nc2cccc3c2O[C@@H](CN(C)S(=O)(=O)c2cn(C)cn2)[C@@H](C)CN([C@H](C)CO)C3=O)cc1,-8,·,1,-3,·
Cc1oc(-c2ccc(Cl)cc2)nc1CN1CCCC(C(=O)NCc2cccnc2)C1 (stereo not given),·,-2,·,·,87*
CS(=O)(=O)N1CCc2cc(-c3csc(NC(=O)Cc4cccs4)n3)ccc21,·,3,·,·,76*
O=C(CSc1nc2ncc(Cl)cc2[nH]1)c1c[nH]c2ccccc12,33*,3,7,-38,-18
COC(=O)[C@@]1(C)[C@H]2C(=O)N(Cc3ccccc3)C(=O)[C@H]2[C@H]2CN=C(SCc3ccc(C)cc3)N21,-9,-3,-15,-2,65*
C[C@H](CO)N1C[C@H](C)[C@H](CN(C)C(=O)Nc2ccccc2)Oc2c(NS(=O)(=O)c3ccc(F)cc3)cccc2C1=O,·,·,-15,-8,88*[16.7 µM]
O=C(Nc1nccs1)[C@H]1[C@H](CO)[C@H]2Cn3c(ccc(-c4ccncc4)c3=O)[C@H]2N1CC1CCCC1,·,·,11,·,·
O=C(c1ccccc1)c1ccccc1N1C(=O)C=CC1=O,58*,6,192*,6,5
O=C1C=CC(=O)N1c1ccccn1,·,-9,-19,4,-23
Cc1cc(Cl)ccc1NC(=O)CSc1nnc(-c2ccncc2)n1Cc1ccco1,4,0,·,·,-86
Cc1cccc(-c2ccc(C3[C@@H]4CN(C(=O)Nc5ccccc5)C[C@H]3N4)cc2)c1 (stereo not given in full),3,·,-20,·,·
Cc1cc(NC(=O)CN2CCC(n3nnc4cc(C(F)(F)F)ccc43)CC2)no1,·,-4,-4,1,·
O=C(CCNS(=O)(=O)c1ccccc1)N1CCCCCCC1,2,2,16,6,66*
CC(C)CCOP(=O)(c1ccc(N(C)C)cc1)C(O)c1c(Cl)cccc1Cl (stereo not given),-4,-6,-3,-5,75*
O=C(CCC(=O)c1cccs1)NCc1ccncc1,4,-4,-6,-3,1
COCC(=O)Nc1ccc2c(c1)C(=O)N(C)C[C@@H](OC)[C@@H](C)CN(CCC(F)(F)F)[C@@H](C)CO2,-1,·,-17,0,2[16.7 µM]
CC(C)(C)[C@@H]1C=C(C(=O)Nc2ccccc2)O[C@H](OCc2ccc(CO)cc2)C1,0,6,-17,8,97*
O=C(C[C@H]1CC[C@@H](NC(=O)c2cccc(F)c2)[C@@H](CO)O1)NCc1ccc(Oc2ccccc2)cc1,·,·,-15,-3,71*[16.7 µM]
CCCNC(=O)N1C[C@@H](O)COC[C@@H]2O[C@@H](CC(=O)N3CCCCC3)CC[C@H]21,-11,·,-4,7,·
COc1cccc(-c2ncc3ccccc3c2COC(=O)N(C)C)c1,8,-2,18,0,61*
O=C(NCCSc1ccccn1)c1ccc(Cl)cc1,·,11,-1,-1,-67
SMILES,FN deposit inh,PDI turbidity,GSIS activator,ERp5 inh,HIV Env fusion
CC(C)(C)N1C(=O)[C@H]2[C@@H](c3ccc(Br)cc3)N3C(=O)N(c4cccc(F)c4)C(=O)[C@@]3(Cc3ccccc3)[C@H]2C1=O,-12,-4,10,5,?
COc1cccc(-c2cnc3c(c2)C(=O)N([C@@H](C)CO)C[C@@H](C)[C@H](CN(C)Cc2ccc(C(=O)O)cc2)O3)c1,2,·,21,2,-24[16.7 µM]
O=[N+]([O-])c1ccc2nc(SCc3cn4cc(Cl)ccc4n3)[nH]c2c1,-3,-2,3,·,112*
O=C(Nc1ccc2c(c1)[C@@H]1C[C@@H](CC(=O)N3CCCCC3)O[C@H](CO)[C@@H]1O2)c1ccc2c(c1)OCO2,-3,·,-5,-2,18[16.7 µM]
COc1cccc(-c2ccc3c(c2)[C@H]2[C@H](CCN2C(=O)C2CCCC2)[C@H](CO)N3)c1,1,·,3,-2,56*[16.7 µM]
CCC(=O)N1C[C@H](C)[C@@H](OC)CN(C)C(=O)c2ccc(NC(=O)Nc3cccc(F)c3)cc2OC[C@@H]1C,-1,·,-25,2,·
CO[C@H]1CN(C)C(=O)c2cc(NC(=O)c3cccc(F)c3)ccc2OC[C@@H](C)N(C)C[C@@H]1C,0,·,-13,1,-2[16.7 µM]
COCC(=O)N1[C@@H](CO)[C@@H]2c3ccccc3N(C(=O)NC(C)C)C[C@@H]21,·,·,4,12,·
COc1ccc(CNC(=O)C[C@H]2CC[C@@H]3[C@@H](COc4ccc(NC(=O)C5CC5)cc4C(=O)N3C)O2)cc1,-2,·,-12,-5,0[16.7 µM]
CC(C)Oc1cc(NC(=O)CSCC(=O)Nc2cccc(C(F)(F)F)c2)c(Cl)cc1Cl,·,6,-25,2,62*
COC(=O)c1cc(=O)n(C2CC2)c(=NC2CC2)s1,3,15,76*,·,-49
CC(C)CC#Cc1ccc2c(c1)O[C@H](CN(C)Cc1ccccn1)[C@H](C)CN([C@@H](C)CO)S2(=O)=O,2,·,-26,-2,-15[16.7 µM]
Cc1noc(C)c1NC(=O)Nc1ccc2c(c1)C(=O)N([C@H](C)CO)C[C@H](C)[C@H](CN(C)C(=O)Cc1ccccc1)OCCCC[C@H](C)O2,·,·,4,2,-14[16.7 µM]
COC(=O)C[C@H]1C[C@H]2c3cc(NC(=O)Cc4ccncc4)ccc3O[C@H]2[C@H](CO)O1,2,·,-13,61*,5[16.7 µM]
CCCCOC(=O)c1cc(=O)[nH]c2ccc(C)cc12,-2,0,1,-1,-8
FC(F)(F)c1cc(-c2ccccc2)nc(-n2cc(Cl)cn2)n1,-7,-3,51*,?,-7
Cc1nn(Cc2c(F)c(F)c(F)c(F)c2F)c(C)c1NC(=O)c1c(-c2ccccc2)nn(-c2ccccc2)c1C,2,-7,-23,·,95*
C[C@@H]1CN([C@H](C)CO)S(=O)(=O)c2ccc(-c3ccc(F)cc3)cc2O[C@@H]1CN(C)CC1CC1,·,·,12,27*,-4[16.7 µM]
Cc1ccc(-c2c[n+]3c(n2-c2ccccc2)SCC3)cc1,-10,8,·,·,59*
C[C@@H]1CN([C@H](C)CO)C(=O)c2cc(NS(=O)(=O)c3ccc(Cl)cc3)ccc2O[C@@H](C)CCCCO[C@@H]1CN(C)S(=O)(=O)c1cccs1,-12,·,4,-7,-8[16.7 µM]
